For series [1], the system named is Rattus norvegicus. The experiment in a line: Distribution of radioactivity of radiolabeled compound in blood of female rats 5 minutes after intravenous administration. The format is ADME, organism-based. The note with it: in vivo.
Series [2] has as its system Rattus norvegicus. The experiment in a line: Distribution of radioactivity of radiolabeled compound in heart of female rats 30 minutes after intravenous administration. Type of series: ADME, organism-based. The note with it: in vivo, 0.5 h.
For series [3], the system named is Rattus norvegicus. The series is described as follows: Distribution of radioactivity of radiolabeled compound in blood of female rats 30 minutes after intravenous administration. The format is ADME, organism-based. The note with it: in vivo, 0.5 h.
Series [4] has as its system Rattus norvegicus. The experiment in a line: Distribution of radioactivity of radiolabeled compound in heart of female rats 5 minutes after intravenous administration. The format is ADME, organism-based. The note with it: in vivo.
Series [5] has as its system Rattus norvegicus. The series is described as follows: Distribution of radioactivity of radiolabeled compound in kidney of female rats 30 minutes after intravenous administration. The format is ADME, organism-based. The note with it: in vivo, 0.5 h.
The test system of series [6] is Rattus norvegicus. The experiment in a line: Distribution of radioactivity of radiolabeled compound in kidney of female rats 5 minutes after intravenous administration. Type of series: ADME, organism-based. The note with it: in vivo.
Series [7] deals with Rattus norvegicus. The experiment in a line: Distribution of radioactivity of radiolabeled compound in liver of female rats 30 minutes after intravenous administration. The format is ADME, organism-based. The note with it: in vivo, 0.5 h.
Series [8] relates to Rattus norvegicus. The experiment in a line: Distribution of radioactivity of radiolabeled compound in liver of female rats 5 minutes after intravenous administration. Type of series: ADME, organism-based. The note with it: in vivo.
For series [9], the system named is Rattus norvegicus. The series is described as follows: Distribution of radioactivity of radiolabeled compound in lung of female rats 30 minutes after intravenous administration. The format is ADME, organism-based. The note with it: in vivo, 0.5 h.
The test system of series [10] is Rattus norvegicus. The series is described as follows: Distribution of radioactivity of radiolabeled compound in lung of female rats 5 minutes after intravenous administration at. Type of series: ADME, organism-based. The note with it: in vivo.
Series [11] concerns Rattus norvegicus. The experiment in a line: Percentage […]/CH3OH extract of the radiolabeled compound in rat liver 30 minutes after iv administration. Type of series: functional. Summed up: (§1)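 Liver and plasma were taken at 5 or 30 min. Plasma was extracted by a modified Folch procedure, and liver was homogenized and extracted. Extracts were run on TLC in hexane/ethyl acetate (5:2) for esters or THF/hexane (1:1) for acids, with unlabeled compound as reference. Plates were cut into 1-cm strips and counted. Values are percent ± SEM, n = 3-5.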

In series [12] the test system is Rattus norvegicus. The experiment in a line: Percentage […]/CH3OH extract of the radiolabeled compound in rat liver 5 minutes after iv administration. The format is functional. A digest of the protocol: as §1
Series [13] concerns Rattus norvegicus. The series is described as follows: Percentage […]/CH3OH extract of the radiolabeled compound in rat plasma 30 minutes after iv administration. The format is functional. A digest of the protocol: as §1
Series [14] deals with Rattus norvegicus. The series is described as follows: Percentage […]/CH3OH extract of the radiolabeled compound in rat plasma 5 minutes after iv administration. The format is functional. A digest of the protocol:
as §1

Series [15] has as its system Rattus norvegicus. The series is described as follows: Percentage parent compound in rat liver 30 minutes after iv administration of the radiolabeled compound by thin-layer chromatography. The format is functional. Summed up:
as §1

Series [16] has as its system Rattus norvegicus. The experiment in a line: Percentage parent compound in rat liver 5 minutes after iv administration of the radiolabeled compound by thin-layer chromatography. Type of series: functional. Summed up:
as §1

Series [17] concerns Rattus norvegicus. The experiment in a line: Percentage parent compound in rat plasma 30 minutes after iv administration of the radiolabeled compound by thin-layer chromatography. Type of series: functional. A digest of the protocol:
as §1

Series [18] concerns Rattus norvegicus. The experiment in a line: Percentage parent compound in rat plasma 5 minutes after iv administration of the radiolabeled compound by thin-layer chromatography. The format is functional. A digest of the protocol:
as §1

The subject of series [19] is Rattus norvegicus. The experiment in a line: Polyacrylamide Gel Electrophoresis (PAGE) analysis of rat plasma 30 minutes after intravenous administration of radiolabeled in stacking gel. Type of series: functional, organism-based. A digest of the protocol: (§2)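 Gels were sectioned and counted in a γ counter. Radioactivity in each band (stacking gel, LDL, HDL, albumin, below albumin) is expressed as a percentage of the total radioactivity applied to the gel, ± SEM, n = 3-5.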

The test system of series [20] is Rattus norvegicus. The series is described as follows: Polyacrylamide Gel Electrophoresis (PAGE) analysis of rat plasma 30 min after intravenous administration of radiolabeled compound ( below albumin). Type of series: functional, organism-based. A digest of the protocol: as §2
In series [21] the test system is Rattus norvegicus. The series is described as follows: Polyacrylamide Gel Electrophoresis (PAGE) analysis of rat plasma 30 min after intravenous administration of radiolabeled compound inlow density lipoprotein. Type of series: functional, organism-based. A digest of the protocol: as §2
The subject of series [22] is Rattus norvegicus. The series is described as follows: Polyacrylamide Gel Electrophoresis (PAGE) analysis of rat plasma 5 minutes after intravenous administration of radiolabeled compound (below albumin ). The format is functional, organism-based. Summed up:
(§3)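 ¹²⁵I-labeled compound, radioiodinated by exchange in a pivalic acid melt, solubilized in normal saline with Tween 20 and given iv to adult female Sprague–Dawley rats (200–250 g), 5–30 μCi/animal, 3–4 rats per time point. Plasma was run on polyacrylamide gels. Gels were sectioned and gamma counted. Radioactivity per band (stacking gel, LDL, HDL, albumin, below albumin) is given as % of total applied; mean ± SEM, n = 3-5.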

The subject of series [23] is Rattus norvegicus. The series is described as follows: Polyacrylamide Gel Electrophoresis (PAGE) analysis of rat plasma 5 minutes after intravenous administration of radiolabeled compound at in high density lipoprotein. The format is functional, organism-based. Summed up:
as §3

Series [24] has as its system Rattus norvegicus. The experiment in a line: Polyacrylamide Gel Electrophoresis (PAGE) analysis of rat plasma 5 minutes after intravenous administration of radiolabeled compound in low-density lipoprotein. Type of series: functional, organism-based. Summed up:
as §3

Series [25] has as its system Rattus norvegicus. The experiment in a line: Polyacrylamide Gel Electrophoresis (PAGE) analysis of rat plasma 5 minutes after intravenous administration of radiolabeled compound in stacking gel. The format is functional, organism-based. A digest of the protocol: as §3
Series [26] has as its system Rattus norvegicus. The series is described as follows: Polyacrylamide Gel Electrophoresis (PAGE) analysis of rat plasma 30 min after intravenous administration of radiolabeled compound at in high density. The format is functional, organism-based. A digest of the protocol: as §2
Series [27] deals with Rattus norvegicus. The experiment in a line: Polyacrylamide Gel Electrophoresis (PAGE) analysis of rat plasma 30 min after intravenous administration of radiolabeled compound in albumin. The format is functional, organism-based. Summed up: as §2
Series [28] deals with Rattus norvegicus. The experiment in a line: Polyacrylamide Gel Electrophoresis (PAGE) analysis of rat plasma 5 min after intravenous administration of radiolabeled compound concentration of albumin. Type of series: functional, organism-based. Summed up:
as §2

In series [29] the test system is Rattus norvegicus. The series is described as follows: Distribution of radioactivity of radiolabeled compound in liver of female rats 5 minutes after intravenous administration at. Type of series: ADME, organism-based. The note with it: in vivo.
The subject of series [30] is Rattus norvegicus. The series is described as follows: Distribution of radioactivity of radiolabeled compound in lung of female rats 5 minutes after intravenous administration. The format is ADME, organism-based. The note with it: in vivo.
In series [31] the test system is Rattus norvegicus. The experiment in a line: Polyacrylamide Gel Electrophoresis (PAGE) analysis of rat plasma 30 min after intravenous administration of radiolabeled in low-density lipoprotein. Type of series: functional, organism-based. Summed up: as §2
For series [32], the system named is Rattus norvegicus. The series is described as follows: Polyacrylamide Gel Electrophoresis (PAGE) analysis of rat plasma 5 minutes after intravenous administration of radiolabeled compound in high density lipoprotein. The format is functional, organism-based. A digest of the protocol: as §3
Series [33] deals with Rattus norvegicus. The series is described as follows: Polyacrylamide Gel Electrophoresis (PAGE) analysis of rat plasma 5 minutes after intravenous administration of radiolabeled in low-density lipoprotein. The format is functional, organism-based. Summed up:
as §3

The test system of series [34] is Rattus norvegicus. The experiment in a line: Polyacrylamide Gel Electrophoresis (PAGE) analysis of rat plasma 5 minutes after intravenous administration of radiolabeled in stacking gel. The format is functional, organism-based. Summed up: as §3
Series [35] has as its system Rattus norvegicus. The series is described as follows: Polyacrylamide Gel Electrophoresis (PAGE) analysis of rat plasma 5 min after intravenous administration of radiolabeled compound in albumin. Type of series: functional, organism-based. A digest of the protocol: as §2
Series [36] has as its system Rattus norvegicus. The series is described as follows: Polyacrylamide Gel Electrophoresis (PAGE) analysis of rat plasma 30 min after intravenous administration of radiolabeled compound (below albumin ). Type of series: functional, organism-based. Summed up:
as §2

For series [37], the system named is Rattus norvegicus. The series is described as follows: Polyacrylamide Gel Electrophoresis (PAGE) analysis of rat plasma 30 min after intravenous administration of radiolabeled compound at concentration of high density. Type of series: functional, organism-based. Summed up: as §2
For series [38], the system named is Rattus norvegicus. The experiment in a line: Polyacrylamide Gel Electrophoresis (PAGE) analysis of rat plasma 30 min after intravenous administration of radiolabeled compound concentration of stacking gel. Type of series: functional, organism-based. A digest of the protocol: as §2

Molecules are shown by their SMILES.

Our source for the Dose, Activity and Concentration values is ChEMBL document CHEMBL1123430, “Potential tumor- or organ-imaging agents. 26. Polyiodinated 2-substituted triacylglycerols as hepatographic agents” (J Med Chem, 1986).

In the case of `CCCCCCCCCCCCCCCC(=O)OCC(COC(=O)CCCCCCCCCCCCCCC)OC(=O)CCCCCCCCCCCc1c(I)cc(I)c(N)c1I`, the Dose turned out to be 2.5% in series [1]; 0.7% in [2]; 1.12% in series [3]; 0.73% in series [4]; 1.21% in [5]; 0.59% in series [6]. For the same molecule, the Dose turned out to be 5.22% in series [7], 6.62% in [8], 1.84% in [9] and 1.73% in [10]. Besides, the Activity in series [11] is 61.2%; in series [12], 40.9%; in series [13], 54.8%; in [14], 81.8%; in series [15] it was 42.9%; in [16], 46.4%. In addition, the Activity is on record as 34% in [17] and 43.2% in [18]. Also, the Concentration turned out to be 13.2 in series [19]; 12.5 in series [20]; 9.7 in series [21]; 3 in series [22]; 33.3% in [23]; 26% in [24]. The Concentration in series [25] worked out at 6.9%; in [26], 15.6%; in series [27], 48.9; in [28] it was 30.8.

As for `Nc1c(I)cc(I)c(CCCCCCCCCCCC(=O)O)c1I`, the Dose in series [1] is listed as 1.21%; in series [2] it was 0.73%; in series [3] it was 1.06%; in [4], 1.15%; in series [5], 1.46%; in series [6] it was 0.77%. For the same molecule, the Dose in [7] was determined as 3.63%; in series [29], 6.96%; in series [9], 0.66%; in [30] it was 0.95%. Besides, the Concentration in [31] came to 3.8; in [22], 4.8; in series [32], 8; in [33], 1; in [34] it was 1.5%; in series [35], 84.6. Moreover, the Concentration in series [36] was 26.3; in series [37], 5.6; in series [38], 11.2; in series [27], 54.4.
